Published values from different studies.
Compare with care: the assays were run in different laboratories.
Target: Phosphorylase b kinase gamma catalytic chain, skeletal muscle/heart isoform (PHKG1, Homo sapiens, UniProt Q16816)

SMILES	read-out	action	technique	tested at	endpoint	result
COc1cccc2c(NCc3ccccc3)nc(-n3c(N)nc4ccccc43)nc12	target engagement in cells	inhibitor	chemoproteomics	20 mM	inhibition	6.1%
COc1cc2ncnc(Nc3ccc(Oc4ccccc4)cc3C)c2cc1OC	enzyme activity	inhibitor	–	1 µM	inhibition	-1%
CCCS(=O)(=O)Nc1ccc(F)c(C(=O)c2c[nH]c3ncc(-c4ccc(Cl)cc4)cc23)c1F	enzyme activity	inhibitor	–	1 µM	inhibition	< 20%
O=C(Nc1cnn(-c2csc(C(=O)NC3COC3)c2)c1)Nc1ccccc1Cl	enzyme activity	inhibitor	–	5 µM	remaining activity	102%
COc1cc(Cl)c(C(=O)N[C@@H](CN[C@H]2CC[C@@H](N)CC2)Cc2ccc(C#N)cc2)cc1-c1ccc(CN[C@H](C)c2ccc(C)cc2)o1	enzyme activity	inhibitor	–	1 µM	remaining activity	68%
COc1cccc(CNC(=O)c2nc3scc(COCc4ccc(C(=O)O)cc4)c3c(=O)[nH]2)c1	cell-free assay	–	competition with immobilised ligand	1 µM	remaining binding	100%
Nc1ncnc2occ(-c3ccc(NC(=O)Nc4cc(C(F)(F)F)ccc4F)cc3)c12	cell-free assay	inhibitor	–	20 µM	remaining signal	92%
CCCOc1ccc([C@H]2[C@H](C(=O)O)[C@@H](c3ccc4c(c3)OCO4)CN2CC(=O)Nc2c(CC)cccc2CC)cc1	cell-free assay	–	competition with immobilised ligand	1 µM	remaining binding	99%
Nc1nc(NC2CCCCC2)sc1C(=O)c1ccccc1	enzyme activity	inhibitor	–	10 µM	remaining activity	105%
CCCCNc1ncc2c(-c3ccc(F)cc3)nn(C[C@H]3CC[C@H](N)CC3)c2n1	target engagement in cells	inhibitor	chemoproteomics	20 mM	inhibition	26.4%
Cc1ccc(C(=O)Nc2ccc(CN3CCN(C)CC3)c(C(F)(F)F)c2)cc1C#Cc1cnc2cccnn12	enzyme activity	inhibitor	–	23.5 nM	remaining activity	100%
CS(=O)(=O)c1cc(C2(NC(=O)c3cncc4c3cnn4-c3ccc(F)cc3)CC2)ccn1	cell-free assay	–	competition with immobilised ligand	1 µM	remaining binding	78%
FC(F)c1nc2ccccc2n1-c1nc(N2CCOCC2)nc(N2CCOCC2)n1	enzyme activity	inhibitor	–	10 µM	remaining activity	94%
CC(C)(C)C(=O)c1sc(NC2CCCCC2)nc1N	enzyme activity	inhibitor	–	10 µM	remaining activity	112%
CN(C)C(=O)Cn1cc(-c2nc([C@@](C)(c3ccc(-c4cnc(N)nc4)cc3)C3CC3)no2)cn1	cell-free assay	–	competition with immobilised ligand	1 µM	remaining binding	77%
Oc1cccc(-c2nc(N3CCOCC3)c3oc4ncccc4c3n2)c1	enzyme activity	inhibitor	–	10 µM	remaining activity	84%
C[C@@H]1CN(c2cc(-c3nn(C)c4ccc(OC5(C)CC5)cc34)ncn2)C[C@H](C)O1	cell-free assay	–	competition with immobilised ligand	1 µM	remaining binding	90%
CC(C)(C)c1nc2c(s1)c1nc(N)ncc1c1ccc(NS(=O)(=O)c3c(F)cccc3F)c(F)c12	enzyme activity	inhibitor	radiometric	1 µM	remaining activity	98%
O=C(Nc1cnc(Oc2ccc(F)cc2)nc1)N1CCc2ncccc2[C@@H]1c1ccc(F)cc1	cell-free assay	–	competition with immobilised ligand	1 µM	remaining binding	100%
N#CCCc1ccc2c(c1)-c1[nH]c3ccc([N+](=O)[O-])cc3c1CC(=O)N2	cell-free assay	–	–	0.5 µM	remaining signal	7.72%
